Measurements published in ChEMBL document CHEMBL1949527, “Use of copper(I) catalyzed azide alkyne cycloaddition (CuAAC) for the preparation of conjugated pyrrolo[2,3-a]carbazole Pim kinase inhibitors” (Eur J Med Chem, 2012).
Each block holds one compound with its values, some of them ahead of it.

Assays:
PC-3 = assay: Cellular uptake in human PC3 cells at 10 uM after 24 hrs by fluorescence microscopy; format: ADME, cell-based; conditions: pc-3, 24 h
In short: (§1)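 PC-3 cells in RPMI-1640 with 10% FBS, 2 mM L-glutamine and penicillin/streptomycin were grown overnight on coverslips, then exposed to 10 μM compound in DMSO (vehicle control 0,1% DMSO) for 24 h. Cells were PBS-washed, fixed 15 min in 4% paraformaldehyde and mounted. Fluorescence microscopy used a DAPI filter. Mean intensity was background-corrected and averaged from three regions in two parallel samples.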

[1] = biological target: T1, Serine/threonine-protein kinase pim-1 (Homo sapiens, UniProt P11309); assay: Inhibition of human recombinant His6-tagged PIM1 expressed in Sf21 cells assessed as residual activity using RSRHSSYPAGT as substrate at 10 uM after 30 mins
In short: (§2)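 Residual activity at 10 μM inhibitor, run in duplicate. Assay buffer was 50 mM Tris/HCl pH 7.5, 0.1 mM EGTA, 0.1% 2-mercaptoethanol. Reactions were stopped with orthophosphoric acid and spotted onto P81 filters.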
Target sequence in this assay (P11309 whole entry, looked up): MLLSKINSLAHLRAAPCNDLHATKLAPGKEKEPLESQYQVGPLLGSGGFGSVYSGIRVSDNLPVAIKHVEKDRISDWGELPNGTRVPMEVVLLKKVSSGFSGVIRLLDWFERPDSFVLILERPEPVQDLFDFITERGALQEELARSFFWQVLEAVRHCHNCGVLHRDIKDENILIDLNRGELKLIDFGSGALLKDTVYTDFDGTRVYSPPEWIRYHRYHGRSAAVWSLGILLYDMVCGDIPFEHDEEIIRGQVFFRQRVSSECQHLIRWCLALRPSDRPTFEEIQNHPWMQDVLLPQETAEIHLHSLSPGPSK

[2] = biological target: T1, Serine/threonine-protein kinase pim-1; assay: Inhibition of human recombinant His6-tagged PIM1 expressed in Sf21 cells using RSRHSSYPAGT as substrate after 30 mins
Target sequence in this assay (P11309 whole entry): as the sequence (P11309 whole entry, looked up) above

[3] = biological target: T2, Serine/threonine-protein kinase pim-2 (Homo sapiens, UniProt Q9P1W9); assay: Inhibition of human recombinant PIM2 expressed in Escherichia coli assessed as residual activity using RSRHSSYPAGT as substrate at 10 uM after 30 mins; in short: as §2
Target sequence in this assay (Q9P1W9 whole entry, looked up): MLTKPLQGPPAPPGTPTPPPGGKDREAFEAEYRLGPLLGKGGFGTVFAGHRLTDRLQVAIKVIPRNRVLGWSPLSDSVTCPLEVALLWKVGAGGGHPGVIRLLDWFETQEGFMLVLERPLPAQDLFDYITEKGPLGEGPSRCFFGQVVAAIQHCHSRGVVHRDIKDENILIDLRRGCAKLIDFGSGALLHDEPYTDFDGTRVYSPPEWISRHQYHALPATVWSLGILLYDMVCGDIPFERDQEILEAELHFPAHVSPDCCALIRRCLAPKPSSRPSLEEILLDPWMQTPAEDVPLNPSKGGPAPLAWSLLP

[4] = biological target: T3, Serine/threonine-protein kinase pim-3 (Homo sapiens, UniProt Q86V86); assay: Inhibition of human recombinant His6-tagged PIM3 expressed in Sf21 cells assessed as residual activity using RSRHSSYPAGT as substrate at 10 uM after 30 mins; in short: as §2
[5] = biological target: T3, Serine/threonine-protein kinase pim-3; assay: Inhibition of human recombinant His6-tagged PIM3 expressed in Sf21 cells using RSRHSSYPAGT as substrate after 30 mins
[6] = Drug uptake in human PC3 cell cytoplasm at 10 uM after 24 hrs by fluorescence microscopy; format: ADME, cell-based; conditions: pc-3, 24 h; in short: as §1
[7] = Drug uptake in human PC3 cell nucleus at 10 uM after 24 hrs by fluorescence microscopy; format: ADME, cell-based; conditions: pc-3, 24 h; in short: as §1
[8] = biological target: T2, Serine/threonine-protein kinase pim-2; assay: Inhibition of human recombinant PIM2 expressed in Escherichia coli using RSRHSSYPAGT as substrate after 30 mins
Target sequence in this assay (Q9P1W9 whole entry): as the sequence (Q9P1W9 whole entry, looked up) above

Compound: O=Cc1c[nH]c2c1ccc1c3ccccc3[nH]c12
Drug uptake (PC-3): Not Active

Compound: CN(C)c1cccc2c(S(=O)(=O)NCc3cn(CCCCn4c5ccccc5c5ccc6c(C=O)c[nH]c6c54)nn3)cccc12
Activity [1]: 17%
Activity [3]: 66%
Activity [4]: 38%
Drug uptake [6]: Active
Drug uptake [7]: Not Active

Compound: O=Cc1cn2c3c1ccc1c4ccccc4n(c13)CCCC2
Activity [1]: 7%
IC50 [2]: 0.008 µM
Activity [3]: 6%
Activity [4]: 1%
IC50 [5]: 0.013 µM
IC50 [8]: 0.35 µM

Results, then the compound that gave them:

Activity [1]: 9%
IC50 [2]: 0.327 µM
Activity [3]: 65%
Activity [4]: 28%
IC50 [5]: 0.49 µM
Compound: C[N+](C)(CCO)Cc1cn(CCCCn2c3ccccc3c3ccc4c(C=O)c[nH]c4c32)nn1

Activity [1]: 9%
IC50 [2]: 0.105 µM
Activity [3]: 22%
Activity [4]: 14%
IC50 [5]: 0.108 µM
Compound: [N-]=[N+]=NCCCCn1c2ccccc2c2ccc3c(C=O)c[nH]c3c21

Activity [1]: 8%
IC50 [2]: 0.315 µM
Activity [3]: 36%
Activity [4]: 23%
IC50 [5]: 0.235 µM
Compound: O=Cc1c[nH]c2c1ccc1c3ccccc3n(CCCCn3cc(CO)nn3)c12
